For assay [1], the system named is Mus musculus. Put plainly: Antiinflammatory activity in antibiotic resistant Candida albicans clinical isolate 08030809 induced mouse vaginitis model assessed as reduction in IL-10 secretion in vaginal tissue at 50 ug administered as intravaginal instillation measured on day 10 by ELISA. The format is functional, Vagina. Summed up:
(§1)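 Same estradiol-primed mouse model, infected intravaginally with C. albicans 08030809 and treated by intravaginal instillation (20 µL/mouse). Vaginal canals excised on day 10 of treatment and homogenised in 0.9% NaCl. Supernatant taken after 2,000 g for 15 min. TNF-α, IL-6, IL-1β and IL-10 measured by ELISA. Mean ± SE of three independent experiments; unpaired t-test versus vehicle.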
(An ELISA detects its analyte on a solid surface through an enzyme-linked reagent.)

Assay [2] concerns Mus musculus. Put plainly: Antiinflammatory activity in antibiotic resistant Candida albicans clinical isolate 08030809 induced mouse vaginitis model assessed as reduction in IL-6 secretion in vaginal tissue administered as intravaginal instillation measured on day 10 by ELISA. The format is functional, organism-based. The settings on record: Vagina. Summed up: as §1
The test system of assay [3] is Candida albicans. Description: Antimicrobial activity against antibiotic resistant Candida albicans clinical isolate 08030809 compound treated in PBS solution measured after 36 hrs by disc diffusion method. The format is functional. The settings on record: isolate 08030809, 36 h. The method in brief:
(§2)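 Salt-tolerance test: peptide at 2 mg/mL was prepared in sterile ddH2O, in 150 mM NaCl, or in PBS (150 mM NaCl, 2.7 mM KCl, 1.5 mM KH2PO4, 8 mM K2HPO4, pH 7.2). Anti-C. albicans activity was then assessed by inhibition zone on Sabouraud medium with 0.7% agar.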
Background: A growth-free zone around the sample is the usual read-out of agar diffusion tests.

In assay [4] the test system is Candida albicans. Description: Antimicrobial activity against antibiotic resistant Candida albicans clinical isolate 08032815 compound treated in double distilled water measured after 36 hrs by disc diffusion method. The format is functional. To be noted: isolate 08032815, 36 h. Summed up:
as §2

The test system of assay [5] is Candida albicans. Put plainly: Effect on cell morphology in antibiotic resistant Candida albicans clinical isolate 08030809 assessed as cell swelling at MIC to 2.5 times MIC after 30 mins by scanning electron microscopy. The class given is functional, organism-based. Summed up:
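Exponential-phase C. albicans 08030809 was washed in PBS and resuspended in Sabouraud medium. Cells were treated 30 min at 37°C alongside a vehicle control. They were then fixed in 2.5% glutaraldehyde (4°C, 2 h) and 1% osmium tetroxide, dehydrated through graded ethanol, freeze-dried from tert-butanol, gold-coated and imaged by SEM. Images are typical of three experiments.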

Assay [6] relates to Mus musculus. Put plainly: Antiinflammatory activity in antibiotic resistant Candida albicans clinical isolate 08030809 induced mouse vaginitis model assessed as microabscess number in vaginal tissue at 20 ug administered as intravaginal instillation measured on day 6 by hematoxylin-eosin staining based microscopic method (reference value: 61). The format is functional, Vagina. Summed up: (§3)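 Mice given weekly subcutaneous estradiol valerate (0.5 mg in 0.1 mL vegetable oil) 72 h before infection. Infected intravaginally with 20 µL of 10^7 CFU/mL C. albicans 08030809. Intravaginal instillation of 20 µL daily for 16 days. Vaginal canals excised after lavage, formalin-fixed, paraffin-embedded, HE-stained. Microabscesses counted per high-power field over 6 fields per section, three independent experiments.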

The subject of assay [7] is Mus musculus. Put plainly: Antiinflammatory activity in antibiotic resistant Candida albicans clinical isolate 08030809 induced mouse vaginitis model assessed as reduction in IL-6 secretion in vaginal tissue at 50 ug administered as intravaginal instillation measured on day 10 by ELISA. The class given is functional, Vagina. Summed up:
as §1

The subject of assay [8] is Candida albicans. Put plainly: Antimicrobial activity against antibiotic resistant Candida albicans clinical isolate 08030809 in mouse vaginitis model assessed as decrease in colony count in lavage liquid of vagina at 50 ug administered as intravaginal instillation measured on day 11. The format is functional.
For assay [9], the system named is Mus musculus. Put plainly: Antiinflammatory activity in antibiotic resistant Candida albicans clinical isolate 08030809 induced mouse vaginitis model assessed as reduction in microabscess number in vaginal tissue at 50 ug administered as intravaginal instillation measured after 16 days by hematoxylin-eosin staining based microscopic method. The settings on record: Vagina. The format is functional, organism-based. The method in brief: as §3

The test system of assay [10] is Candida albicans. Put plainly: Antimicrobial activity against antibiotic resistant Candida albicans clinical isolate 08030102 after 16 hrs by broth dilution method. The settings on record: isolate 08030102, 16 h. The format is functional. Summed up:
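Broth microdilution in Sabouraud liquid medium. Samples are stocks in 0.9% NaCl, 10 µL added to 90 µL broth plus 100 µL of 2 × 10^5 CFU/mL yeast suspension. Incubated 16 h at 28°C, growth read by A600. MIC is the lowest concentration completely inhibiting growth; mean of three independent experiments.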
A general note: In broth dilution the organism is exposed to a series of concentrations in liquid medium.

For assay [11], the system named is Candida albicans. Description: Antimicrobial activity against antibiotic resistant Candida albicans clinical isolate 08030809 assessed as clone count at 10 times MIC after 30 mins by colony counting assay (reference value: 156 +/- 16 CFU). The format is functional.

Activity calls are given as the source filed them. The rule behind the calls is not given here.

Broadly, the MIC is the lowest concentration that inhibits growth of the organism. Turning to H-VKRWKKWRWKWKKWV-NH2, the results for the “inhibition (INH)” value in the assay with Mus musculus [1], with Mus musculus [7] and in the assay on Candida albicans [8] were 45%, 57% and 66%, respectively. Moreover, the Activity entry with Mus musculus [2] was “Dose-dependent effect”; in the assay with Mus musculus [6], 16; with Candida albicans [11], 0 CFU. Besides, the figures for the MIC against Candida albicans [3], against Candida albicans [4] and with Candida albicans [10] were 1.4 µg/mL, 2.79 µg/mL and 3.13 µg/mL, respectively. Also, the result in the assay with Candida albicans [5] and in the assay with Mus musculus [9] was Active.

The values above are taken from ChEMBL document CHEMBL3779860, “A Designed Tryptophan- and Lysine/Arginine-Rich Antimicrobial Peptide with Therapeutic Potential for Clinical Antibiotic-Resistant Candida albicans Vaginitis” (J Med Chem, 2016).
